One block for each molecule: values may come before it.
Assays:
Format in all cases: microsomes
Conditions in all cases: Microsome
[1] = target: T1, Mitochondrial amidoxime-reducing component 1 (Homo sapiens) (UniProt Q5VT66); test: (§1) Specific activity at molybdenum cofactor/metal-free precursor molybopterin bound human recombinant mARC1 expressed in Escherichia coli TP1000 assessed as reduction to diminazene monoamidoxime in complete reconstituted system containing microsomal cyt b5, NADH and microsomal NADH cyt b5 reductase per mg of protein at 0.5 mM by HPLC analysis
T1 sequence (whole entry): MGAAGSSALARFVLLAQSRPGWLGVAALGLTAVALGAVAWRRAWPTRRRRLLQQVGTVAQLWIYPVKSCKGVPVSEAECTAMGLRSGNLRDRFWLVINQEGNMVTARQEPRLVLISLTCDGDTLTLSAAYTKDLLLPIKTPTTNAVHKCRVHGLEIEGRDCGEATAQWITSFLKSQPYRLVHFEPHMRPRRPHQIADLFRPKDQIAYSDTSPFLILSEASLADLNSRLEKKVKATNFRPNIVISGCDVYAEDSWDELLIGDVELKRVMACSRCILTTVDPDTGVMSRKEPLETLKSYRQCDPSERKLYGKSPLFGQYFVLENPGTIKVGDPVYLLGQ
Method in brief: (§2)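 His6-tagged human mARC1 expressed in E. coli TP1000 (22 °C, IPTG induction, 1 mM sodium molybdate added) and Ni-NTA purified. Assay mix: 100 µg mARC1, 0.05 U pig liver microsomal NADH cyt b5 reductase, 200 pmol microsomal cyt b5, 0.5 mM N-hydroxylated substrate, 1 mM NADH, 100 mM potassium phosphate pH 6.0. Omitted components as stated per line. Aerobic, 37 °C, 3 min preincubation, NADH start, 15 or 20 min, methanol stop. Product quantified by HPLC; mean ± SD, n=4.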

[2] = target: T1, Mitochondrial amidoxime-reducing component 1 (Homo sapiens); test: as §1, with “diminazene” for “diminazene monoamidoxime”; method in brief: as §2
[3] = target: T1, Mitochondrial amidoxime-reducing component 1 (Homo sapiens); test: as §1, with “pentamidine” for “diminazene”; method in brief: as §2
[4] = target: T1, Mitochondrial amidoxime-reducing component 1 (Homo sapiens); test: as §1, with “pentamidine” for “diminazene monoamidoxime”; method in brief: as §2
[5] = target: T1, Mitochondrial amidoxime-reducing component 1 (Homo sapiens); test: as §1, with “guanabenz” for “diminazene monoamidoxime”; method in brief: as §2
[6] = target: T1, Mitochondrial amidoxime-reducing component 1 (Homo sapiens); test: as §1, with “debrisoquine” for “diminazene monoamidoxime”; method in brief: as §2
[7] = target: T1, Mitochondrial amidoxime-reducing component 1 (Homo sapiens); test: (§3) Specific activity at molybdenum cofactor/metal-free precursor molybopterin bound human recombinant mARC1 expressed in Escherichia coli TP1000 assessed as reduction to benzamidine in reconstituted system containing NADH and microsomal NADH cyt b5 reductase without microsomal cytochrome b5 per mg of protein at 0.5 mM by HPLC analysis; method in brief: as §2
[8] = target: T1, Mitochondrial amidoxime-reducing component 1 (Homo sapiens); test: as §1, with “benzamidine” for “diminazene monoamidoxime”; method in brief: as §2
[9] = target: T1, Mitochondrial amidoxime-reducing component 1 (Homo sapiens); test: as §3, with “containing microsomal cyt b5 and” for “containing”, “without” for “and”, “cytochrome” for “cyt”, “reductase” for “reductase without microsomal cytochrome b5”; method in brief: as §2
[10] = target: T1, Mitochondrial amidoxime-reducing component 1 (Homo sapiens); test: as §1, with “melagatran” for “diminazene monoamidoxime”; method in brief: as §2

SMILES: N/C(=N\O)c1ccc(/N=N/Nc2ccc(/C(N)=N/O)cc2)cc1
- Activity [1]: 4.31 nmol/min
- Activity [2]: 0.05 nmol/min

SMILES: N/C(=N\O)c1ccc(OCCCCCOc2ccc(/C(N)=N/O)cc2)cc1
- Activity [3]: 0.56 nmol/min
- Activity [4]: 0.49 nmol/min

SMILES: N=C(NO)N/N=C/c1c(Cl)cccc1Cl
- Activity [5]: 20.4 nmol/min

SMILES: N/C(=N\O)c1ccc(CNC(=O)[C@@H]2CCN2C(=O)[C@H](NCC(=O)O)C2CCCCC2)cc1
- Activity [10]: 0.48 nmol/min

SMILES: N=C(N)c1ccc(OCCCCCOc2ccc(/C(N)=N\O)cc2)cc1
- Activity [4]: 6.59 nmol/min

The next lines start with the values.

- Activity [6]: 15.9 nmol/min
SMILES: N/C(=N\O)N1CCc2ccccc2C1

- Activity [7]: 0.23 nmol/min
- Activity [8]: 1.3 nmol/min
- Activity [9]: 0.2 nmol/min
SMILES: N/C(=N\O)c1ccccc1

Reference: ChEMBL document CHEMBL1151750, “The fourth molybdenum containing enzyme mARC: cloning and involvement in the activation of N-hydroxylated prodrugs” (J Med Chem, 2008)
